Test results: ChEMBL document CHEMBL3421622, “New organochalcogen multitarget drug: synthesis and antioxidant and antitumoral activities of chalcogenozidovudine derivatives” (J Med Chem, 2015)
Calls of active or inactive are those of the source. No cut-off for these calls is given here.

Tests used:
Brain = test: Antioxidant activity in Wistar rat brain assessed as inhibition of TBARS formation at 200 uM after 60 mins by spectrophotometric method relative to control; format: functional
Summary of the method: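 Adult male Wistar rat brain (250−350 g) homogenized 1:10 w/v in 10 mM Tris-HCl pH 7.4 and spun at 2000 rpm for 10 min; low-speed supernatant (S1) used. Blank lacked Fe. TBARS read at 532 nm against MDA standard. Three experiments.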

Liver [1] = test: Toxicity in rat liver assessed as effect on cell viability at 50 to 200 uM after 2 hrs by MTT reduction assay relative to control
Summary of the method: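 Liver slices from healthy adult rats preincubated 10 min in Krebs Ringer pH 7.4. Compound added to 200, 100 or 50 μM final for 2 h at 37 °C. MTT (5 mg/mL) added for 30 min at 37 °C, formazan dissolved in DMSO, absorbance read at 570 and 700 nm. Expressed as % of untreated; three experiments.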

Liver [2] = test: Toxicity in rat liver assessed as change in AST release relative to control; format: tissue-based
5637 [3] = test: Cytotoxicity against human 5637 cells assessed as growth inhibition at 50 uM after 48 hrs by MTT assay relative to control; format: functional; conditions: Homo sapiens, 5637, 48 h; read-out: GI
Summary of the method: (§1)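 5637 cells in log phase, seeded at 2 × 10^4 per well and grown 24 h. Exposed for 24, 48 or 72 h to 200−12.5 μM in DMSO (final ≤0.25%, vehicle group included). MTT added for 3 h, formazan dissolved in DMSO, read at 492 nm. Growth inhibition = [1 − Abs treated/Abs control] × 100%. […] Three independent experiments.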

5637 [4] = test: Cytotoxicity against human 5637 cells assessed as growth inhibition after 48 hrs by MTT assay; format: functional, cell-based; conditions: Homo sapiens, 5637, 48 h; summary of the method: as §1
5637 [5] = test: Induction of apoptosis in human 5637 cells assessed as early and late apoptotic cells at 100 uM after 48 hrs by annexin V-PE/7-AAD staining-based flow cytometric analysis (reference value: 7.36%); format: functional
5637 [6] = test: Induction of apoptosis in human 5637 cells at 50 uM after 48 hrs by annexin V-PE/7-AAD staining-based flow cytometric analysis (reference value: 7.36%); format: functional
5637 [7] = test: Induction of apoptosis in human 5637 cells assessed as DNA fragmentation at 50 to 100 uM after 48 hrs by TUNEL assay relative to control; format: functional, cell-based
Summary of the method: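 5637 cells treated 48 h, then collected and fixed. TdT-mediated BrdU labelling of fragmented DNA, detected with TMR-anti-BrdU after 30 min staining in the dark at room temperature. TUNEL-positive cells counted by flow cytometry.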

5637 [8] = test: Cytotoxicity against human 5637 cells assessed as dead cells at 100 uM after 48 hrs by calcein/ethidium bromide staining-based fluorescence microscopic analysis relative to control; format: functional, cell-based
Summary of the method: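 5637 bladder carcinoma cells (DMEM, 10% FBS) seeded at 2 × 10^4 per well and grown 24 h. Exposed to 100 or 50 μM compound for 48 h. Washed, then stained with calcein (live, green) and ethidium homodimer (dead, red). Scored by multicolor fluorescence microscopy.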

5637 [9] = test: Downregulation of Bcl2 mRNA expression in human 5637 cells at 100 uM after 48 hrs by real-time PCR analysis relative to control; format: functional, cell-based
Summary of the method: (§2)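 5637 cells seeded at 2 × 10^5 per well and grown 24 h. Treated with 50 or 100 μM for 48 h, washed in PBS, RNA extracted. Bax, Bcl-2, caspase-9 and survivin mRNA measured by real-time PCR; Bax:Bcl-2 ratio derived. Experiments in triplicate.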

5637 [10] = test: Induction of apoptosis in human 5637 cells assessed as ratio of Bax mRNA to Bcl2 mRNA level at 100 uM after 48 hrs by real-time PCR analysis (reference value: 0.08 to 0.13); format: functional; summary of the method: as §2
5637 [11] = test: Induction of apoptosis in human 5637 cells assessed as ratio of Bax mRNA to Bcl2 mRNA level at 50 uM after 48 hrs by real-time PCR analysis (reference value: 0.08 to 0.13); format: functional; summary of the method: as §2
5637 [12] = test: Upregulation of caspase-9 mRNA expression in human 5637 cells at 100 uM after 48 hrs by real-time PCR analysis relative to control; format: functional, cell-based; summary of the method: as §2
5637 [13] = test: Downregulation of survivin mRNA expression in human 5637 cells at 100 uM after 48 hrs by real-time PCR analysis relative to control; format: functional, cell-based; summary of the method: as §2
Liver [14] = test: Toxicity in rat liver slices assessed as change in ALT release relative to control; conditions: in vitro
[15] = Antioxidant activity assessed as thiol peroxidase-like activity assessed as time required to oxidize 50% of benzenethiol during reduction of hydrogen peroxide measured for 180 secs by UV spectroscopic analysis; conditions: 0.05 h
[16] = Antioxidant activity assessed as thiol peroxidase-like activity assessed as time required to oxidize 50% of benzenethiol during reduction of hydrogen peroxide measured for 180 secs by UV spectroscopic analysis relative to control; conditions: 0.05 h
5637 [17] = test: Cytotoxicity against human 5637 cells assessed as growth inhibition at 100 to 200 uM after 48 hrs by MTT assay relative to control; format: functional
Summary of the method: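 5637 bladder carcinoma cells in DMEM with 10% FBS, seeded 2 × 10^4/well, grown 24 h at 37 °C, 5% CO2. Exposed to 200–12.5 μM from DMSO stocks (final DMSO ≤0.25%, solvent control) for 48 h. MTT added for 3 h, formazan dissolved in DMSO, read at 492 nm. Growth inhibition = [1 − Abs treated/Abs control] × 100%. Three independent experiments.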

5637 [18] = test: Cytotoxicity against human 5637 cells assessed as growth inhibition at 12.5 to 200 uM after 48 hrs by MTT assay relative to control; format: functional; summary of the method: as §1

Structure (SMILES): Cc1cn([C@H]2C[C@H](N=[N+]=[N-])[C@@H](C[Se]c3ccc(Cl)cc3)O2)c(=O)[nH]c1=O
- inhibition (Brain): Active
- Activity (Liver [1]): Non-toxic
- Activity (Liver [2]): Non-toxic
- inhibition of growth at 50 µM 5637 [3]: 50%
- IC50 5637 [4]: 40.4 µM
- Activity 5637 [5]: 92.8%
- Activity 5637 [6]: 71.12%
- Activity 5637 [7]: Active
- Activity 5637 [8]: Active
- Activity 5637 [9]: Active
- Ratio 5637 [10]: 4.8
- Ratio 5637 [11]: 0.9
- Activity 5637 [12]: Active
- Activity 5637 [13]: Active
- Activity (Liver [14]): Non-toxic
- t50 [15]: 15.2 min
- fold change (FC) [16]: 4

Structure (SMILES): Cc1cn([C@H]2C[C@H](N=[N+]=[N-])[C@@H](C[Se]c3ccccc3)O2)c(=O)[nH]c1=O
- inhibition (Brain): Active
- Activity (Liver [1]): Non-toxic
- Activity (Liver [2]): Non-toxic
- growth inhibition (GI) 5637 [17]: >50%
- IC50 5637 [4]: 78.9 µM
- Activity 5637 [5]: 90.74%
- Activity 5637 [7]: Active
- Activity 5637 [9]: Active
- Ratio 5637 [10]: 10.6
- Ratio 5637 [11]: 1.45
- Activity 5637 [12]: Active
- Activity 5637 [13]: Active
- Activity (Liver [14]): Non-toxic
- t50 [15]: 56.4 min

Structure (SMILES): Cc1cn([C@H]2C[C@H](N=[N+]=[N-])[C@@H](CO)O2)c(=O)[nH]c1=O [ZIDOVUDINE]
- Activity (Liver [2]): Non-toxic
- inhibition of growth at 50 µM 5637 [3]: 50%
- growth inhibition (GI) 5637 [18]: >50%
- IC50 5637 [4]: 7 µM
- Activity 5637 [6]: 7.74%
- Activity 5637 [7]: inactive
- Activity 5637 [8]: inactive
- Activity 5637 [9]: Active
- Activity (Liver [14]): Non-toxic
- t50 [15]: 66.5 min

Structure (SMILES): Cc1ccc([Se]C[C@H]2O[C@@H](n3cc(C)c(=O)[nH]c3=O)C[C@@H]2N=[N+]=[N-])cc1
- inhibition (Brain): Active
- Activity (Liver [1]): Non-toxic
- Activity (Liver [2]): Non-toxic
- inhibition of growth at 50 µM 5637 [3]: 50%
- IC50 5637 [4]: 51.6 µM
- Activity 5637 [5]: 89.6%
- Activity 5637 [7]: Active
- Activity 5637 [9]: Active
- Ratio 5637 [10]: 19.4
- Ratio 5637 [11]: 0.5
- Activity 5637 [12]: Active
- Activity 5637 [13]: Active
- Activity (Liver [14]): Non-toxic
- t50 [15]: 22.5 min
- fold change (FC) [16]: 4

Structure (SMILES): Cc1cc(C)c([Se]C[C@H]2O[C@@H](n3cc(C)c(=O)[nH]c3=O)C[C@@H]2N=[N+]=[N-])c(C)c1
- inhibition (Brain): Active
- t50 [15]: 97.5 min

Structure (SMILES): Cc1cn([C@H]2C[C@H](N=[N+]=[N-])[C@@H](C[Se]c3cccc4ccccc34)O2)c(=O)[nH]c1=O
- inhibition at 200 µM (Brain; 1 h): 80%
- t50 [15]: 66.3 min
